The source made the active and inactive calls. The calls are words filed in the database; no cut-off is given here.
Assays:
[1] = biological target: Histamine H3 receptor (Cavia porcellus, UniProt Q9JI35); experiment: Binding affinity against Histamine H3 receptor
How it was run: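 H3 receptor binding Ki values are the mean of two independent experiments, with errors given as the range from the mean.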

[2] = system: Cavia porcellus; experiment: Effective dose was tested in vivo for 50% inhibition by an H1 histamine-mediated bronchospasm in guinea pig; type: functional; settings: Bronchiole
[3] = system: Cavia porcellus; experiment: Effective dose was tested in vivo for 50% inhibition by an electrically induced CNS hypertension model after iv administration.; type: functional
How it was run: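 H3 agonist activity was measured in a CNS hypertension model with intravenous dosing. Values are ED50 in mg/kg, or % of the activity of the reference H3 agonist at 0.3 mg/kg.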

[4] = biological target: Histamine H1 receptor (Cavia porcellus, UniProt P31389); experiment: Binding affinity against H1 receptor
Histamine H1 receptor, sequence (P31389 whole entry): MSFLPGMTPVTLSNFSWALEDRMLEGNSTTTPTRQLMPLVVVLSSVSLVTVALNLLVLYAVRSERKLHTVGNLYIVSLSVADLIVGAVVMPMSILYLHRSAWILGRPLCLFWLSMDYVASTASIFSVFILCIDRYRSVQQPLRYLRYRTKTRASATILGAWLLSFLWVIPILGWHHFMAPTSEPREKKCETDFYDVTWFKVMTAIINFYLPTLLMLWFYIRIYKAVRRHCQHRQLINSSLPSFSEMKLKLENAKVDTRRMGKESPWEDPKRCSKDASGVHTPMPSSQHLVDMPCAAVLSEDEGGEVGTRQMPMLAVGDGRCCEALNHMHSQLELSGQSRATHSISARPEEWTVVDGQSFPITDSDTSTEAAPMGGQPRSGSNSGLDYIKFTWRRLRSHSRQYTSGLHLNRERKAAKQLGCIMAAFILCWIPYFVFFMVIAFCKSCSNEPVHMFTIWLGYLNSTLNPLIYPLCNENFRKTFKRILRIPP

[5] = biological target: Histamine H1 receptor (Cavia porcellus) (UniProt P31389); settings: Ileum, 10 uM
Histamine H1 receptor (Cavia porcellus), sequence (P31389 whole entry): as above

[6] = biological target: Histamine H3 receptor (Cavia porcellus) (UniProt Q9JI35); settings: Ileum
Histamine H3 receptor (Cavia porcellus), sequence (Q9JI35 whole entry): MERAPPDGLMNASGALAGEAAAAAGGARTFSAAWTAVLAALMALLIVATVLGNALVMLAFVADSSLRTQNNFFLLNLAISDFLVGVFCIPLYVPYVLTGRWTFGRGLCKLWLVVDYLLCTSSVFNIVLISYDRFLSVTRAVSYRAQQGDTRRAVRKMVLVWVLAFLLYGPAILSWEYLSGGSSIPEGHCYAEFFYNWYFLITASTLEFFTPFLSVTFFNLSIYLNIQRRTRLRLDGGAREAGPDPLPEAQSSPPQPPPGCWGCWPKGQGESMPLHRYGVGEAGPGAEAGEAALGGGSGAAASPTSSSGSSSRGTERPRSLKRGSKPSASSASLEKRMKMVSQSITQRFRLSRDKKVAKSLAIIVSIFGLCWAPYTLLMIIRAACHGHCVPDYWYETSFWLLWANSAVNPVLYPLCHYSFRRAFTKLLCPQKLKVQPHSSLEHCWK

[7] = biological target: Histamine H3 receptor (Cavia porcellus) (UniProt Q9JI35); settings: Ileum, 1 uM
[8] = system: Cavia porcellus; experiment: Effective dose was tested in vivo for 50% inhibition by an H1 histamine-mediated bronchospasm after iv administration in guinea pig; type: functional; settings: Bronchiole
How it was run: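 Given intravenously and measured in an H1 histamine-mediated bronchospasm model. Value is expressed as ED50 in mg/kg.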

[9] = biological target: Histamine H1 receptor (Cavia porcellus) (UniProt P31389); settings: Ileum

Histamine H3 receptor, sequence (Q9JI35 whole entry): as above

N[C@H]1CCC[C@@H]1c1cnc[nH]1 (racemic)
Ki [1]: 0.74 µM

C[C@H]1NCC[C@@H]1c1c[nH]cn1 (racemic)
Ki [1]: 0.0087 µM

C[C@H]1NCC[C@@H]1c1c[nH]cn1 [listing 1 of 2 here]
ED50 [2]: > 100 mg/kg | ED50 [3]: 0.18 mg/kg | Ki [1]: 0.0028 µM | Ki [4]: > 10 µM

C[C@H]1NCC[C@@H]1c1c[nH]cn1 [listing 2 of 2 here]
pD2 [5]: inactive | pD2 [6]: 7.1

C[C@]1(N)CCCC[C@@H]1c1c[nH]cn1 (racemic)
Ki [1]: > 2 µM

C[C@@H]1NCC[C@H]1c1c[nH]cn1
Ki [1]: 0.033 µM | Ki [4]: > 10 µM | pD2 [7]: inactive

C[C@@]1(N)CCCC[C@@H]1c1cnc[nH]1 (racemic)
Ki [1]: > 2 µM

C[C@@H](N)Cc1c[nH]cn1
ED50 [3]: 0.1 mg/kg | Ki [1]: 0.0015 µM | Ki [4]: > 10 µM | ED50 [8]: 1.7 mg/kg | pD2 [9]: 5.4 | pD2 [6]: 8.2

C[C@@H](N)[C@@H](C)c1c[nH]cn1 (racemic)
Ki [1]: 0.011 µM

C[C@H](c1c[nH]cn1)[C@@H](C)N (racemic)
Ki [1]: 0.0008 µM
